{"data": "Measured values gathered from unrelated publications", "organism": "Pseudomonas aeruginosa", "note": "Protocols differ between the studies behind these lines."}
{"Compound": "C[C@@H](O)[C@H]1C(=O)N2C(C(=O)O)=C(S[C@@H]3CN[C@H](C(=O)N(C)C)C3)[C@H](C)[C@H]12", "assay": "microbial growth", "test system": "PAO1", "quantity": "MIC90", "result": "0.25 µg/mL"}
{"Compound": "CCCCCCCCCCCC(=O)OC[C@H]1O[C@@H](n2cc(C)c(=O)[nH]c2=O)C[C@@H]1OC(=O)c1ccc(C(C)(C)C)cc1", "assay": "microbial killing, broth dilution", "quantity": "MBC", "result": "16 µg/mL"}
{"Compound": "COC(=O)c1cc(-c2cccc(NC(=O)Nc3cccc(F)c3)c2)on1", "assay": "microbial growth, broth dilution", "test system": "ATCC27853", "quantity": "MIC", "result": "> 64 µg/mL"}
{"Compound": "CSc1ccc(/C=C/c2cc(/C=C3\\Sc4ccccc4N3CCCN3CCCC3)c3ccccc3[n+]2C)cc1.[I-]", "assay": "microbial growth, broth dilution", "test system": "ATCCBAA2108", "setting": "drug-resistant strain", "quantity": "MIC", "result": "64 µg/mL"}
{"Compound": "ONCc1cc(F)cc(F)c1", "assay": "microbial growth", "test system": "ATCC15692", "setting": "8 h", "quantity": "MIC50", "result": "150 µg/mL"}
{"Compound": "O=C(O)c1cn(C2CC2)c2cc(N3CCNCC3)c(F)cc2c1=O", "assay": "microbial growth", "test system": "K799/61", "setting": "1000 µg/mL", "quantity": "inhibition zone", "result": "33.5 mm"}
{"Compound": "O=C(Nc1cccc(-c2cc(C(=O)O)no2)c1)Nc1ccc(Cl)c(Cl)c1", "assay": "microbial growth, broth dilution", "test system": "ATCC27853", "quantity": "MIC", "result": "> 64 µg/mL"}
{"Compound": "CCCCCCCCCCCC(=O)OC[C@H]1O[C@@H](n2cc(C)c(=O)[nH]c2=O)C[C@@H]1O", "assay": "microbial killing, broth dilution", "quantity": "MBC", "result": "16 µg/mL"}
{"Compound": "COc1cccc(OC)c1C(=O)N[C@@H]1C(=O)N2[C@@H]1SC(C)(C)[C@@H]2C(=O)O", "assay": "microbial growth, broth dilution", "test system": "ATCCBAA2108", "setting": "drug-resistant strain", "quantity": "MIC", "result": "> 64 µg/mL"}
{"Compound": "CC1(C)S[C@@H]2[C@H](NC(=O)[C@H](N)c3ccccc3)C(=O)N2[C@H]1C(=O)O", "assay": "microbial growth, well diffusion", "test system": "ATCC27853", "setting": "60000 µg/mL", "quantity": "inhibition zone", "result": "32 mm"}
